Screening results: PubChem BioAssay, Broad Institute
A1 apoptosis 2 = A1 inhibitors via caspase activation, primary screen, cell-based, luminescence, HTS, two replicates. 24,000 tested, under 10 active. caspase activation, % (no concentration beside the values). MEF A1-2A-BIM cells, caspase-Glo luminescence, 3 h; percent of clofoctol response, DMSO zero; in the data active means caspase activation above about 5.9%
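Test system – A1-2A-BIM-expressing MEF cells · Input – 2500 cells/well · Medium – RPMI-1640 growth medium with 10% FBS · Compound dosing – 50 nL pinned compound · Timing – 3 h compound exposure at 37 °C · Technique – Caspase-Glo luminescence (DEVD substrate) · Evaluation – Caspase-3/7 activity from luminescence increase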
INS-1E ATP HTS = protection of INS-1E cells from cytokine death, primary screen, ATP luminescence, single point | INS-1E cytokine-induced death, 48 h; normalised: neutral wells 0, positive control 100 | protection from cytokine-induced ATP loss, % at 10 µM | 0.1% of 20,000 active | AID 488910, 2010;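 active means mean replicate protection from cytokine-induced ATP loss at least 50% and at least 75% of replicates each reaching 50%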
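assay system = INS-1E rat insulinoma cells | amount = 8000 cells per well | medium = phenol-red-free RPMI with 5% fetal bovine serum | doses = one compound concentration, pin transfer | timing = 48 h cytokine plus compound treatment, 10 min reagent incubation | also added = IL-1β, TNF-α and IFN-γ cytokine mix | signal = CellTiter-Glo luminescence measuring cellular ATP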
T cruzi HTS = inhibitors of intracellular Trypanosoma cruzi, primary screen, cell-based, plate reader, single point, set 2 | intracellular Trypanosoma cruzi in host cells | 4.9% of 22,000 active | activity score (inhibition), % at 5.01 µM | AID 651903, 2012; in the data active means activity score above about 55%;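 further: parasites and compound incubated about four days before reading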
A number is an active result; 0 = inactive; ? = inconclusive; - = not tested or not shown. Only a selection was taken, and hits are over-represented in it overall.

SMILES	A1 apoptosis 2	INS-1E ATP HTS	T cruzi HTS
C=CCNC(=O)[C@H]1[C@@H]2C(=O)O[C@@H](c3ccccc3)[C@@H](c3ccccc3)N2[C@@H](c2ccc(O)cc2)[C@]12C(=O)N(C(=O)OCCOC)c1ccccc12	0	-	-
C[C@@H]1CN([C@H](C)CO)C(=O)Cc2cc(NS(=O)(=O)c3ccc(Cl)cc3)ccc2O[C@@H]1CN(C)Cc1ccc2c(c1)OCO2	-	0	60
C[C@H](CO)N1C[C@H](C)[C@H](CN(C)Cc2ccc(C(F)(F)F)cc2)Oc2ccc(NS(=O)(=O)c3ccccc3)cc2C1=O	-	0	66.2
C[C@@H]1CN([C@H](C)CO)C(=O)Cc2cc(NC(=O)Cc3ccccc3)ccc2O[C@@H]1CN(C)Cc1ccc(Cl)c(Cl)c1	0	0	76
O=C(N/N=C/c1ccc(Br)cc1)c1ccccn1	0	0	0
C[C@@H]1CCCCO[C@H](CN(C)Cc2ccc(C(F)(F)F)cc2)[C@@H](C)CN([C@H](C)CO)C(=O)c2cc(NC(=O)Nc3ccccc3)ccc2O1	0	0	67.5
C[C@@H]1CN([C@@H](C)CO)C(=O)Cc2cc(NC(=O)C3CCCCC3)ccc2O[C@@H]1CN(C)Cc1ccc(C(F)(F)F)cc1	0	0	0
C[C@H]1CN([C@@H](C)CO)C(=O)c2cccc(NC(=O)Nc3ccc(C(F)(F)F)cc3)c2O[C@@H]1CN(C)C(=O)Nc1ccc(C(F)(F)F)cc1	0	0	0
O=C(CCCCCCC(=O)Nc1ccccc1O)N/N=C/c1cccc(OCCO)c1	0	0	0
Cc1ccc(S(=O)(=O)Nc2cccc3c2O[C@H](CN(C)Cc2ccc(-c4ccccc4)cc2)[C@@H](C)CN([C@H](C)CO)C3=O)cc1	-	0	0
Cc1noc(C)c1S(=O)(=O)Nc1ccc2c(c1)CC(=O)N([C@H](C)CO)C[C@@H](C)[C@H](CN(C)Cc1ccc(Cl)c(Cl)c1)O2	0	0	63
C[C@H](CO)N1C[C@H](C)[C@@H](CN(C)CC2CCCCC2)Oc2c(NC(=O)c3ccc(-c4nccs4)cc3)cccc2C1=O	-	0	0
C[C@H]1CN([C@@H](C)CO)C(=O)Cc2cc(N(C)C)ccc2O[C@@H]1CN(C)Cc1ccc2c(c1)OCO2	-	0	64
COc1ccc(S(=O)(=O)N(C)C[C@@H]2Oc3c(NC(=O)c4cc(C)nn4C)cccc3C(=O)N([C@@H](C)CO)C[C@H]2C)cc1	0	0	0
COc1ccc(CN(C)C[C@H]2OCCCC[C@@H](C)Oc3ccc(NC(=O)Nc4ccc(C(F)(F)F)cc4)cc3C(=O)N([C@H](C)CO)C[C@@H]2C)cc1	-	0	67
C[C@H](CO)N1C[C@H](C)[C@H](CN(C)Cc2ccc(C(=O)Nc3ccccc3N)cc2)Oc2ccc(NS(=O)(=O)c3cccs3)cc2CC1=O	0	0	64.1
Cc1ccc(S(=O)(=O)Nc2cccc3c2O[C@H](CN(C)Cc2ccc(Oc4ccccc4)cc2)[C@@H](C)CN([C@@H](C)CO)C3=O)cc1	-	0	0
CN(CCO)c1ccc(/C=N/NC(=O)CCCCCC(=O)NO)cc1	0	-	-
C[C@H](CO)N1C[C@H](C)[C@H](CN(C)C(=O)Nc2cccc3ccccc23)Oc2ncc(-c3cc4ccccc4o3)cc2C1=O	0	-	70.7
C[C@H]1CN([C@@H](C)CO)C(=O)Cc2cc(NS(=O)(=O)c3cccs3)ccc2O[C@@H]1CN(C)C	0	0	0
COc1cc2c(cc1OC)CN(C(=O)[C@@H]1[C@H]3C(=O)O[C@H](c4ccccc4)[C@H](c4ccccc4)N3[C@H](c3ccccc3OCCO)[C@@]13C(=O)Nc1ccccc13)CC2	0	-	-
C[C@H](CO)N1C[C@H](C)[C@H](CN(C)Cc2ccc(-c3ccccc3)cc2)Oc2ccc(NC(=O)Nc3ccccc3)cc2CC1=O	-	0	?
C[C@@H]1CN([C@@H](C)CO)C(=O)c2cccc(NC(=O)c3ccc(-c4nccs4)cc3)c2O[C@H]1CN(C)Cc1ccc(C(=O)Nc2ccccc2N)cc1	-	0	0
C[C@H]1CN([C@@H](C)CO)C(=O)Cc2cc(NC(=O)c3ccncc3)ccc2O[C@@H]1CN(C)Cc1ccc(C(=O)Nc2ccccc2N)cc1	0	0	0
Cc1noc(C)c1NC(=O)N(C)C[C@@H]1OCCCC[C@H](C)Oc2ccc(NC(=O)Cc3ccccc3)cc2C(=O)N([C@H](C)CO)C[C@@H]1C	0	-	-
SMILES	A1 apoptosis 2	INS-1E ATP HTS	T cruzi HTS
COc1ccc(S(=O)(=O)Nc2ccc3c(c2)C(=O)N([C@H](C)CO)C[C@H](C)[C@H](CN(C)Cc2ccc(C(F)(F)F)cc2)OCCCC[C@@H](C)O3)cc1	-	0	65
C[C@@H]1CN([C@@H](C)CO)C(=O)Cc2cc(NC(=O)Nc3cccc4ccccc34)ccc2O[C@@H]1CN(C)C(=O)Nc1ccc2c(c1)OCO2	0	0	0
C[C@@H]1CN([C@@H](C)CO)C(=O)Cc2cc(NS(=O)(=O)c3ccc(F)cc3)ccc2O[C@H]1CN(C)Cc1ccc(C(=O)Nc2ccccc2N)cc1	0	-	-
C[C@@H]1CCCCO[C@H](CN(C)S(=O)(=O)c2cccs2)[C@@H](C)CN([C@H](C)CO)C(=O)c2cc(NC(=O)Nc3ccc(C(F)(F)F)cc3)ccc2O1	-	0	62
C[C@H](CO)N1C[C@H](C)[C@H](CN(C)S(=O)(=O)c2ccccc2)Oc2ncc(C#Cc3ccc(C(F)(F)F)cc3)cc2C1=O	0	-	78
O=C(c1ccccc1)N1Cc2ccccc2[C@@H]2OC(c3ccc(OCCCO)cc3)=N[C@]2(CCS(=O)(=O)c2ccccc2)C1=O	0	-	-
C[C@H](CO)N1C[C@H](C)[C@H](CN(C)Cc2ccccc2)Oc2c(NC(=O)c3ccncc3)cccc2C1=O	0	0	81.1
O=C(N/N=C/c1cc(Br)c(O)c(Br)c1)c1ccccc1O	-	0	0
O=C(CCCCCCC(=O)Nc1ccccc1O)N/N=C/c1cc2c(cc1Br)OCO2	0	0	0
C[C@@H]1CCCCO[C@@H](CN(C)C(=O)Nc2ccc(C(F)(F)F)cc2)[C@@H](C)CN([C@H](C)CO)C(=O)c2cc(NS(=O)(=O)c3ccc(Cl)cc3)ccc2O1	-	0	72
C[C@H](CO)N1C[C@H](C)[C@H](CN(C)Cc2ccc3c(c2)OCO3)Oc2ccc(NC(=O)CCCCCC(=O)Nc3ccccc3N)cc2C1=O	0	0	0
O=C1O[C@@H](c2ccccc2)[C@@H](c2ccccc2)N2[C@@H](c3ccc(OCCO)cc3)[C@]3(C(=O)Nc4ccccc43)[C@@H](C(=O)NC[C@H](O)c3ccccc3)[C@H]12	0	-	-
C[C@@H]1CN([C@H](C)CO)C(=O)Cc2cc(NC(=O)Cc3ccccc3)ccc2O[C@H]1CN(C)Cc1ccc2c(c1)OCO2	-	0	0
COC(=O)CCCCCCC(=O)N/N=C/C=C/c1ccccc1	-	0	0
C[C@@H]1CN([C@H](C)CO)C(=O)c2cccc(NC(=O)c3ccncc3)c2O[C@@H]1CN(C)Cc1ccc(C(=O)O)cc1	0	0	0
Cc1ccc(S(=O)(=O)Nc2ccc3c(c2)C(=O)N([C@@H](C)CO)C[C@H](C)[C@@H](CN(C)Cc2ccc(C(F)(F)F)cc2)O3)cc1	-	-	64.6
C[C@@H]1CN([C@H](C)CO)C(=O)c2cccc(NC(=O)c3ccncc3)c2O[C@@H]1CN(C)Cc1ccccc1	0	0	0
C[C@H](CO)N1C[C@H](C)[C@@H](CN(C)Cc2ccc(Oc3ccccc3)cc2)Oc2c(NC(=O)Nc3ccc4c(c3)OCO4)cccc2C1=O	-	0	0
